# Measured values taken from ChEMBL document CHEMBL1629686, “Substrate selectivity and a novel role in inhibitor discrimination by residue 237 in the KPC-2 beta-lactamase” (Antimicrob Agents Chemother, 2010).
# Legend:
# [1] = tested on: Klebsiella pneumoniae; experiment: Ratio of Kcat/Km for Klebsiella pneumoniae 1534 beta-lactamase KPC-2 T237S mutant by spectrophotometric analysis
# In short: (§1)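 Purified KPC-2 variant enzymes (periplasmic lysate from E. coli, preparative isoelectric focusing). Hydrolysis followed by diode-array spectrophotometry in 10 mM PBS, pH 7.4, room temperature. Enzyme at 10 nM with substrate in molar excess for pseudo-first-order conditions. Vmax and Km came from a nonlinear least-squares Michaelis-Menten fit.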
# [2] = tested on: Klebsiella pneumoniae; experiment: Activity of Klebsiella pneumoniae 1534 beta-lactamase KPC-2 T237S mutant by spectrophotometric analysis; in short: as §1
# [3] = tested on: Klebsiella pneumoniae; experiment: Selectivity index, Ratio of Kcat/Km for Klebsiella pneumoniae 1534 beta-lactamase KPC-2 T237S mutant to ratio of Kcat/Km for Klebsiella pneumoniae 1534 beta-lactamase KPC-2 by spectrophotometric analysis
# In short: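 Kinetics used purified enzymes in 10 mM PBS, pH 7.4, room temperature, with 10 nM enzyme and substrate in excess. Km and Vmax came from a Michaelis-Menten fit. kcat/Km of the variant was compared with wild type as ΔΔG = −RT ln of the kcat/Km ratio.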
# [4] = tested on: Klebsiella pneumoniae; experiment: Ratio of Kcat/Km for Klebsiella pneumoniae 1534 beta-lactamase KPC-2 T237E mutant by spectrophotometric analysis; in short: as §1
# [5] = tested on: Klebsiella pneumoniae; experiment: Ratio of Kcat/Km for Klebsiella pneumoniae 1534 beta-lactamase KPC-2 T237A mutant by spectrophotometric analysis; in short: as §1
# [6] = tested on: Klebsiella pneumoniae; experiment: Activity of Klebsiella pneumoniae 1534 beta-lactamase KPC-2 T237E mutant by spectrophotometric analysis; in short: as §1
# [7] = tested on: Klebsiella pneumoniae; experiment: Activity of Klebsiella pneumoniae 1534 beta-lactamase KPC-2 T237A mutant by spectrophotometric analysis; in short: as §1
compound,measurement,setting,value
O=C(Cc1cccs1)N[C@@H]1C(=O)N2C(C(=O)O)=C(/C=C/c3ccc([N+](=O)[O-])cc3[N+](=O)[O-])CS[C@H]12,kcat/Km,[1],1e+07 M⁻¹ s⁻¹
same,Km,[2],5 µM
same,kcat,[2],50 s⁻¹
same,fold change (FC),[3],2.7
same,kcat/Km,[4],600000 M⁻¹ s⁻¹
same,kcat/Km,[5],1.3e+07 M⁻¹ s⁻¹
same,Km,[6],167 µM
same,kcat,[6],92 s⁻¹
same,Km,[7],15 µM
same,kcat,[7],191 s⁻¹
